Experimental data collected from several papers.
Lines come from different studies, so protocols differ.
USP5: Ubiquitin carboxyl-terminal hydrolase 5 (USP5, Homo sapiens, UniProt P45974)
ADORA1: Adenosine receptor A1 (ADORA1, Homo sapiens, UniProt P30542)
MAP4K3: Mitogen-activated protein kinase kinase kinase kinase 3 (MAP4K3, Homo sapiens, UniProt Q8IVH8)
TACR3: Neuromedin-K receptor (TACR3, Homo sapiens, UniProt P29371)

Compound | target | observed | action | technique | tested at | inhibition [%]
CCOC(=O)c1ccc(OC(=O)CCCCCNC(=N)N)cc1 | USP5 | enzyme activity | inhibitor | – | 10 µM | 1
O[C@H]1[C@H](n2cnc3c(NC(C4CCCC4)C4CCCC4)nc(Cl)nc32)[C@H]2C[C@@]2(CSc2ccccc2F)[C@H]1O | ADORA1 | ligand displacement | – | radioligand | 10 µM | -6
C#Cc1n[nH]c2c(-c3cn([C@@H](C)c4ccccn4)c(=O)[nH]c3=O)cc(F)cc12 | MAP4K3 | enzyme activity | inhibitor | – | 0.1 µM | -2.5
c1ccc(C(NCCNC(c2ccccc2)c2ccccc2)c2ccccc2)cc1 | TACR3 | cell-free assay | – | – | 10 µM | 61
CCN(CC)CCCC[C@H](NC(=O)[C@H](CC(C)C)NC(=O)[C@H](C)NC(=O)[C@H](Cc1ccccc1)NC(=O)c1ccc(C(C)(C)C)cc1)C(=O)N[C@@H](CO)C(=O)OC | TACR3 | ligand displacement | – | radioligand | 10 µM | 8
Cn1cc(-c2cccc(N3CCc4c(sc5c4CC(C)(C)C5)C3=O)c2CO)cc(Nc2ccncn2)c1=O | Inhibitor of nuclear factor kappa-B kinase subunit alpha (CHUK, Homo sapiens, UniProt O15111) | enzyme activity | inhibitor | – | 1 µM | -5
CNC(=O)[C@H](Cc1ccccc1)NC(=O)[C@H](CC(C)C)[C@H](CSc1cccs1)C(=O)NO | Matrilysin (MMP7, Homo sapiens, UniProt P09237) | enzyme activity | inhibitor | – | 10 nM | 94
CCOC(=O)[C@@]12C[C@@H]1[C@@H](n1cnc3c(NC(C4CCCC4)C4CCCC4)nc(Cl)nc31)[C@H](O)[C@@H]2O | ADORA1 | ligand displacement | – | radioligand | 10 µM | 55
COc1cc(Nc2ncc(F)c(Nc3ccc4c(n3)NC(=O)C(C)(C)O4)n2)cc(OC)c1OC | Serine/threonine-protein kinase 32C (STK32C, Homo sapiens, UniProt Q86UX6) | binding | – | competition with immobilised ligand | 10 µM | 0
N=C(N)c1ccc2cc(OC(=O)c3ccc(N=C(N)N)cc3)ccc2c1 | USP5 | enzyme activity | inhibitor | – | 10 µM | 0
C[C@H](C(=O)N[C@H]1COc2ccccc2[C@@H]1S(C)(=O)=O)c1ccc(F)cc1 | TACR3 | cell-free assay | – | – | 10 µM | -11
CCCCSC[C@@]12C[C@@H]1[C@@H](n1cnc3c(NC(C4CCCC4)C4CCCC4)nc(Cl)nc31)[C@H](O)[C@@H]2O | ADORA1 | ligand displacement | – | radioligand | 10 µM | -1
C#Cc1n[nH]c2c(-c3cn([C@@H](C)c4ccccc4)c(=O)[nH]c3=O)cc(F)cc12 | MAP4K3 | enzyme activity | inhibitor | – | 0.1 µM | -1.9
CN(CCN1CCC(OC(=O)Nc2ccccc2-c2ccccc2)CC1)C(=O)c1ccc(CN2CCC(C(N)=O)CC2)cc1 | TACR3 | ligand displacement | – | radioligand | 1 µM | 1
CN(C)C(=O)COC(=O)Cc1ccc(OC(=O)c2ccc(NC(=N)N)cc2)cc1 | USP5 | enzyme activity | inhibitor | – | 10 µM | 1
